≈ marks a conversion by molar mass, not a printed value. Calls of active or inactive are those of the source. The rule behind the calls is not given here.
How the values were obtained:
[1] = tested on: K562; assay: Growth inhibition of human K562 cells after 72 hrs by MTT assay; assay type: functional; conditions: K562, 72 h
In short: (§1)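 Leukemia cells (1x10^5 cells/cm3) were exposed to compound for 72 h, then MTT (5 mg/cm3) was added for 4 h. Formazan was dissolved with 10% SDS in 0.01 mol dm-3 HCl and absorbance read at 595 nm. Percent growth was taken versus untreated control minus background. GI50 came from a variable-slope fit, as mean ± SD of three independent experiments in triplicate.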

[2] = tested on: Caco-2; assay: Growth inhibition of human Caco2 cells after 72 hrs by MTT assay; assay type: functional; conditions: Caco-2, 72 h
In short: (§2)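 Adherent cells (2x10^4 cells/cm3) attached overnight, then were exposed to compound for 72 h. Medium was replaced with 5 mg/cm3 MTT, formazan was dissolved in DMSO and absorbance read at 595 nm. Percent growth was taken relative to untreated control minus background. GI50 came from a variable-slope log-inhibitor fit, as mean ± SD of three independent experiments in triplicate.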

[3] = tested on: Raji; assay: Growth inhibition of human Raji cells after 72 hrs by MTT assay; assay type: functional; in short: as §1
[4] = Growth inhibition of MDCK1 cells after 72 hrs by MTT assay; parameters: species or system Canis lupus familiaris; conditions: dog; in short: as §2
[5] = Solubility of the compound in DMSO; assay type: physicochemical
[6] = tested on: HeLa; assay: Growth inhibition of human HeLa cells after 72 hrs by MTT assay; assay type: functional; in short: as §2
[7] = Chemical stability in aqueous solution after several weeks; assay type: physicochemical; conditions: buffer
In short: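 Aqueous compound solutions were monitored for several weeks by UV-Vis absorbance at 220-900 nm. Linearity with concentration was checked up to 3.5 × 10^-5 mol dm-3, and spectra were recorded at 25–90 °C with reproducibility checked on cooling to 25 °C.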

[8] = tested on: Calf thymus DNA; assay: Binding affinity to calf thymus DNA minor groove at 0.1, 0.3, 0.5, 0.7 compound to ds-polynucleotide ratio by CD-spectrophotometric method; assay type: nucleic-acid assay; conditions: Bos taurus
In short: (§3)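 Induced CD spectra were recorded in 1 cm quartz cuvettes in Na cacodylate buffer (I = 0.05 mol dm-3, pH 7.0) with ct-DNA or polyA-polyU. Compound was added at r = [compound]/[polynucleotide] = 0.1, 0.3, 0.5 and 0.7. The CD signal was followed as a function of r.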

[9] = Solubility of the compound in water; assay type: physicochemical
[10] = Binding affinity to polyA-polyU (unknown origin) major groove at 0.1, 0.3, 0.5, 0.7 compound to ds-polynucleotide ratio by CD-spectrophotometric method; in short: as §3
[11] = tested on: K562; assay: Cell cycle arrest in human K562 cells assessed as decrease in cell levels at S phase at 10^-5 mol/dm'3 after 24 hrs by propidium iodide staining-based flow cytometric method; assay type: functional
[12] = Binding affinity to polyA-polyU (unknown origin) assessed as change in melting temperature at 0.5 compound to ds-polynucleotide ratio by spectrophotometric method
In short: (§4)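 Thermal melting of ct-DNA (sonicated, filtered) or polyA-polyU in Na cacodylate buffer, I = 0.05 mol dm-3, pH 7.0, at given r = [compound]/[polynucleotide]; polynucleotide as phosphate concentration. Tm from maximum of first derivative, checked by tangent method. ΔTm = Tm(complex) − Tm(free nucleic acid), average of at least two measurements, error ±0.5 °C.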

[13] = tested on: Calf thymus DNA; assay: Disruption of calf thymus DNA helix at 0.1, 0.3, 0.5, 0.7 compound to ds-polynucleotide ratio by CD-spectrophotometric method; assay type: nucleic-acid assay; conditions: Bos taurus; in short: as §3
[14] = tested on: K562; assay: Cell cycle arrest in human K562 cells assessed as accumulation at sub-G0 phase at 10^-5 mol/dm'3 after 24 hrs by propidium iodide staining-based flow cytometric method; assay type: functional
[15] = tested on: Calf thymus DNA; assay: Binding affinity to calf thymus DNA assessed as change in melting temperature at 0.1 compound to ds-polynucleotide ratio by spectrophotometric method; assay type: nucleic-acid assay; conditions: Bos taurus; in short: as §4
[16] = tested on: Calf thymus DNA; assay: Binding affinity to calf thymus DNA assessed as hypochromic effect by UV-vis spectrophotometric method; assay type: nucleic-acid assay; conditions: Bos taurus
In short: (§5)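 UV-Vis titration at room temperature in Na cacodylate buffer (I = 0.05 mol dm-3, pH 7.0). Portions of ct-DNA or polyA-polyU were added to a fixed compound concentration until saturation, with dilution correction. Polynucleotide was measured as phosphate. Ks and n were obtained by Scatchard analysis, together with the hypochromic change at the absorption maximum.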

[17] = Binding affinity to polyA-polyU (unknown origin) assessed as change in melting temperature at 0.3 compound to ds-polynucleotide ratio by spectrophotometric method; in short: as §4
[18] = Binding affinity to polyA-polyU (unknown origin) by UV-vis spectrophotometric method; in short: as §5
[19] = Binding affinity to polyA-polyU (unknown origin) assessed as hypochromic effect by UV-vis spectrophotometric method; in short: as §5
[20] = Binding affinity to polyA-polyU (unknown origin) assessed as change in melting temperature at 0.1 compound to ds-polynucleotide ratio by spectrophotometric method; in short: as §4
[21] = tested on: K562; assay: Cell cycle arrest in human K562 cells assessed as accumulation at G0-G1 phase at 10^-5 mol/dm'3 after 24 hrs by propidium iodide staining-based flow cytometric method; assay type: functional
[22] = tested on: K562; assay: Cell cycle arrest in human K562 cells assessed as decrease in cell levels at G2-M phase at 10^-5 mol/dm'3 after 24 hrs by propidium iodide staining-based flow cytometric method; assay type: functional
[23] = tested on: Calf thymus DNA; assay: Binding affinity to calf thymus DNA assessed as change in melting temperature at 0.5 compound to ds-polynucleotide ratio by spectrophotometric method; assay type: nucleic-acid assay; conditions: Bos taurus; in short: as §4
[24] = tested on: Calf thymus DNA; assay: Binding affinity to calf thymus DNA assessed as change in melting temperature at 0.3 compound to ds-polynucleotide ratio by spectrophotometric method; assay type: nucleic-acid assay; conditions: Bos taurus; in short: as §4

Structure (SMILES) | GI50 [1] [µM] | GI50 [2] [µM] | GI50 [3] [µM] | GI50 at 72 h [4] [µM] | solubility [5] [µM] | GI50 [6] [µM] | Stability [7] | Activity [8] | solubility [9] [µM] | Activity [11] | ΔTm [12] [°C] | ΔTm [15] [°C] | Activity [16] [%] | ΔTm [17] [°C] | log Ks [18] | Activity [19] | ΔTm [20] [°C] | Activity [21] | Activity [22] | also measured
N#Cc1ccc(Oc2ccnc3cc(Cl)ccc23)cc1 | 86.7 | > 100 | 91.4 | 88.5 | 1000 (≈ 281 µg/mL) | > 100 | Stable | – | – | – | – | – | – | – | – | – | – | – | – | –
N#Cc1ccc2nc(-c3ccc(Oc4ccnc5cc(Cl)ccc45)cc3)[nH]c2c1 | > 100 | > 100 | > 100 | 93.1 | 1000 (≈ 397 µg/mL) | > 100 | Stable | Active | – | – | – | – | – | – | – | – | – | – | – | –
Cl.Cl.Cl.Clc1ccc2c(NCCOc3ccc(-c4nc5ccc(C6=NCCN6)cc5[nH]4)cc3)ccnc2c1 | 8.6 | 117 | 27.5 | > 100 | – | > 100 | Stable | Active | 1000 | Active | 8.86 to 33.5 | 5.75 | 21.6 to 26 | 5.16 | 6.71 | 37.7% | 4.62 | – | – | Activity [10]: Active; Activity [13]: Active; Activity [14]: Active
CC(C)CNC(=N)c1ccc(Oc2ccnc3cc(Cl)ccc23)cc1.Cl.Cl.Cl | 16.9 | 71.9 | 25.5 | 30.3 | – | 52.3 | Stable | – | 1000 | Active | -0.44 | 1.91 | – | -0.8 | – | – | -0.71 | Active | Active | ΔTm [23]: 1.85 °C; ΔTm [24]: 1.97 °C
N#Cc1ccc(OCCNc2ccnc3cc(Cl)ccc23)cc1 | 7.2 | 95.3 | 6.2 | > 100 | 1000 (≈ 324 µg/mL) | 84.4 | Stable | – | – | Active | – | – | 26.2 | – | inactive | inactive | – | Active | Active | –
